The results in this text go back to ChEMBL document CHEMBL2203113, “Discovery of 2-(2-oxo-1-phenyl-5-pyridin-2-yl-1,2-dihydropyridin-3-yl)benzonitrile (perampanel): a novel, noncompetitive α-amino-3-hydroxy-5-methyl-4-isoxazolepropanoic acid (AMPA) receptor antagonist” (J Med Chem, 2012).

Molecules are shown by their SMILES.

The nature of data set [1]: Antagonist activity at AMPA receptor in E18 rat cerebral cortical neurons assessed as inhibition of AMPA-induced intracellular Ca2+ response by fura-2 AM dye based fluorimetry. It is filed as functional, cell-based.
The test system of data set [2] is Mus musculus. In words: Anticonvulsant activity in po dosed ddY mouse AMPA-induced seizure model. It is filed as functional. The note with it: read-out: MED. The method, boiled down:
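Male 5-week-old ddY mice given compound orally as a 0.5% MC suspension 1 h before challenge. Clonic seizures induced by intracerebroventricular AMPA infusion at 2 nmol/5 μL/min; latency to clonic seizure recorded. MED taken as lowest dose giving statistically significant prolongation of latency.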

Data set [3] is described as follows: Half life in healthy human. Type of data set: ADME, organism-based. The settings on record: in vivo.
In data set [4] the test system is Mus musculus. Put plainly: Anticonvulsant activity in ICR mouse pentylenetetrazole-induced seizure model at 0.75 to 3 mg/kg, po after 30 mins. It is filed as functional. The settings on record: 0.5 h, dose mg/kg 0.75-3.
The test system of data set [5] is Mus musculus. Put plainly: Anticonvulsant activity in ddY mouse MES-induced seizure model 0.75 to 2.12 mg/kg, po after 1hr. It is filed as functional. The settings on record: dose mg/kg 0.75-2.12.
For data set [6], the system named is Mus musculus. Put plainly: Anticonvulsant activity in DBA/2J mouse audinogenic seizure model at 0.3 to 3 mg/kg, po after 1 hr. It is filed as functional. The note with it: dose mg/kg 0.3-3.
The subject of data set [7] is Nucleic Acid. In words: Ratio of drug level in CSF to fraction unbound in plasma in ddY mouse at 0.5 mg/kg, ip after 20 mins. The note with it: in vivo. Type of data set: ADME, organism-based, Rattus norvegicus. Also noted: dose 0.5 mg/kg, route intraperitoneal. Put shortly: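 Male ddY mice were dosed ip. CSF was taken by cisternal puncture and processed like plasma: deproteinized with methanol/60% perchloric solution (500:1 v/v), then analysed by HPLC with fluorescence detection. The ratio is CSF concentration over unbound plasma concentration. Each value is the mean of two or three animals.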

Data set [8] in a line: Ratio of drug level in brain to plasma in Sprague-Dawley rat at 10 mg/kg, po after 30 mins. It is filed as ADME, organism-based. Also noted: dose 10 mg/kg, route oral. The note with it: brain and plasma, read-out: BPR. Put shortly: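 Male Sprague–Dawley rats were dosed orally. Brain was homogenized in two volumes of water. Brain homogenate and plasma were deproteinized with methanol/60% perchloric solution (500:1 v/v) and quantified by HPLC with fluorescence detection. The ratio is brain over plasma concentration, each value the mean of two or three animals.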

A short description of data set [9]: Ratio of drug level in brain to plasma in ddY mouse at 3 mg/kg, po after 60 mins. It is filed as ADME, organism-based. Details: dose 3 mg/kg, route oral. The settings on record: brain and plasma, read-out: BPR. Put shortly: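 Male ddY mice dosed orally at 3 mg/kg; brain and plasma taken at 60 min. Brain homogenized in two volumes of water, then processed like plasma (methanol/perchloric deproteinization, HPLC with fluorescence). Ratio is the mean of two or three animals.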

Data set [10] can be described thus: Oral bioavailability in Sprague-Dawley rat at 1 mg/kg. It is filed as ADME, organism-based. The settings on record: in vivo. The method, boiled down: (§1)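 Fasted male Sprague-Dawley rats, single 1 mg/kg dose iv or po, n = 3 per route. Blood drawn at set time points; plasma deproteinized with methanol/60% perchloric solution (500:1 v/v) and assayed by HPLC with fluorescence. Parameters from mean plasma concentrations of three animals by model-independent analysis; F = AUC(0-inf) oral/iv ratio.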

In data set [11] the test system is Rattus norvegicus. Put plainly: AUC in Sprague-Dawley rat at 1 mg/kg, po. It is filed as ADME, organism-based, Plasma. Also noted: dose 1 mg/kg, route oral. The settings on record: in vivo. Put shortly:
as §1

Data set [12] is described as follows: Cmax in Sprague-Dawley rat at 1 mg/kg, po. Type of data set: ADME, organism-based. Also noted: dose 1 mg/kg, route oral. The settings on record: in vivo. The method, boiled down: as §1
A short description of data set [13]: Tmax in Sprague-Dawley rat at 1 mg/kg, po. The note with it: in vivo. Details: dose 1 mg/kg, route oral. Type of data set: ADME, organism-based. The method, boiled down: as §1
A short description of data set [14]: Half life in Sprague-Dawley rat at 1 mg/kg, iv. Also noted: dose 1 mg/kg, route intravenous. Type of data set: ADME, organism-based. The note with it: in vivo. The method, boiled down: as §1
The subject of data set [15] is Rattus norvegicus. In words: AUC in Sprague-Dawley rat at 1 mg/kg, iv. Type of data set: ADME, organism-based, Plasma. Details: dose 1 mg/kg, route intravenous. The settings on record: in vivo. The method, boiled down: as §1
Data set [16] in a line: Volume of distribution at steady state in Sprague-Dawley rat at 1 mg/kg, iv. Type of data set: ADME, organism-based. Also noted: dose 1 mg/kg, route intravenous. The settings on record: in vivo, read-out: Vdss. Put shortly:
as §1

A short description of data set [17]: Plasma clearance in Sprague-Dawley rat at 1 mg/kg, iv. It is filed as ADME, organism-based. Also noted: dose 1 mg/kg, route intravenous. The method, boiled down:
as §1

For orientation: IC50 means the midpoint of a concentration-inhibition curve. One may read the half-life as the time needed for the level to fall by half in the phase considered. Low values mean fast loss, high ones slow loss. In general, ED50 refers to the midpoint of the dose-response relation. The low end stands for an effect at a small dose, the high end for a need for a large dose. A word on the bioavailability: it is the share of a dose that reaches the circulation, judged against a reference dose that is usually intravenous. A lower bioavailability goes with little systemic uptake. As usually defined, the Cmax is the highest concentration seen after dosing. The term Tmax denotes the time from dosing to the highest level. Broadly, the clearance is the rate of elimination divided by the concentration. Lower therefore signals inefficient removal.

With `O=c1c(-c2ccsc2)cc(-c2ccccn2)cn1-c1cccnc1`, in data set [1], the IC50 was found to be 0.78 µM.

Turning to `O=c1c(-c2ccccc2Cl)cc(-c2ccccn2)cn1-c1cccnc1`, the minimal effective dose in data set [2] is 25 mg/kg. Also, the IC50 in data set [1] worked out at 0.4 µM.

`N#Cc1sccc1-c1cc(-c2ccccn2)cn(-c2cccnc2)c1=O`: the minimal effective dose in data set [2] was 25 mg/kg. The half-inhibitory concentration (IC50) in data set [1] came out at 0.18 µM.

For `O=c1c(-c2ccccc2C(F)(F)F)cc(-c2ccccn2)cn1-c1cccnc1`, the IC50 in data set [1] worked out at 2.1 µM.

For `O=c1c(-c2cccnc2F)cc(-c2ccccn2)cn1-c1cccnc1`, the minimal effective dose in data set [2] was found to be 10 mg/kg. Besides, in data set [1], the IC50 stood at 1.45 µM.

In the case of `N#Cc1ccccc1-c1cc(-c2cccnc2)cn(-c2ccccc2)c1=O`, the IC50 in data set [1] was determined as 4.02 µM.

For the molecule `N#Cc1ccccc1-c1cc(-c2ccncc2)cn(-c2ccccc2)c1=O`, the 50% inhibitory concentration (IC50) in data set [1] came to 5.53 µM.

Consider `N#Cc1ccccc1-c1cc(-c2ccccc2)cn(-c2ccccc2)c1=O`, for which the minimal effective dose in data set [2] was found to be 25 mg/kg. Moreover, the IC50 in data set [1] is 0.33 µM.

As to `N#Cc1ccccc1-c1cc(-c2ccccc2F)cn(-c2ccccc2)c1=O`, the 50% inhibitory concentration (IC50) in data set [1] stood at 0.2 µM.

As to `N#Cc1ccccc1-c1cc(-c2cccs2)cn(-c2ccccc2)c1=O`, the IC50 in data set [1] stood at 0.1 µM.

On to `N#Cc1ccccc1-c1cc(-c2ccccc2C#N)c(=O)n(-c2ccccc2)c1`, for which the IC50 in data set [1] was determined as 8.43 µM.

For `COc1ccccc1-c1cc(-c2ccccc2C#N)c(=O)n(-c2ccccc2)c1`, the IC50 in data set [1] turned out to be 0.74 µM.

On to `N#Cc1ccccc1-c1cc(-c2ccsc2)cn(-c2ccccc2)c1=O`, for which, in [1], the IC50 was 0.14 µM.

On to `COc1cccc(-n2cc(-c3ccccn3)cc(-c3ccccc3C#N)c2=O)c1`, for which the 50% inhibitory concentration (IC50) in data set [1] is 0.25 µM.

Regarding `COc1ccccc1-n1cc(-c2ccccn2)cc(-c2ccccc2C#N)c1=O`, the concentration for half-maximal inhibition (IC50) in data set [1] is 0.15 µM.

Consider `COc1ccc(-n2cc(-c3ccccn3)cc(-c3ccccc3C#N)c2=O)cc1`, for which the concentration for half-maximal inhibition (IC50) in data set [1] was found to be 0.44 µM.

Turning to `N#Cc1ccccc1-c1cc(-c2ccccn2)cn(-c2ccc(F)nc2)c1=O`, the IC50 in data set [1] came out at 0.5 µM.

In the case of `N#Cc1ccccc1-c1cc(-c2ccccn2)cn(-c2ccccc2C#N)c1=O`, the IC50 in [1] was above 15 µM.

On to `N#Cc1ccc(-n2cc(-c3ccccn3)cc(-c3ccccc3C#N)c2=O)cc1`, for which the IC50 in data set [1] came out at 0.52 µM.

Consider `COc1ccc(-n2cc(-c3ccccn3)cc(-c3ccccc3C#N)c2=O)cn1`, for which the IC50 in data set [1] was 0.62 µM.

Regarding `O=C1COC(c2ccccc2)=NN1c1ccccc1`, in data set [1], the IC50 came to 9.17 µM.

For the molecule `O=C1COC(c2ccccc2)=NN1Cc1ccccc1`, the IC50 in data set [1] stood at 33.7 µM.

Regarding `O=C1COC(c2ccccc2)=NN1C1CCCCC1`, the IC50 in data set [1] is above 150 µM.

For the molecule `O=C1COC(C2CCCCC2)=NN1c1ccccc1`, in data set [1], the concentration for half-maximal inhibition (IC50) is above 150 µM.

For `CCCC1=NN(c2ccccc2)C(=O)CO1`, the IC50 in [1] is above 150 µM.

`O=C1COC(Cc2ccccc2)=NN1c1ccccc1`: the half-inhibitory concentration (IC50) in data set [1] was above 150 µM.

In the case of `O=C1CCC(c2ccccc2)=NN1c1ccccc1`, the IC50 in [1] is 28.1 µM.

Regarding `O=c1ccc(-c2ccccc2)cn1-c1ccccc1`, the IC50 in [1] was 69.5 µM.

Take `O=c1[nH]cc(-c2ccccc2)cc1-c1ccccc1`: the IC50 in data set [1] is 57.7 µM.

For the molecule `O=c1c(-c2ccccc2)cc(-c2ccccc2)cn1-c1ccccc1`, the IC50 in [1] was 1.08 µM.

For the molecule `O=c1c(-c2ccccc2)cc(-c2ccccn2)cn1-c1ccccc1`, the IC50 in data set [1] came out at 0.32 µM.

Regarding `O=c1c(-c2ccccc2)cc(-c2ccccn2)cn1-c1cccnc1`, the IC50 in data set [1] is 0.44 µM.

For the molecule `N#Cc1cccc(-c2cc(-c3ccccn3)cn(-c3ccccc3)c2=O)c1`, in [1], the IC50 amounted to 7.26 µM.

Consider `N#Cc1ccc(-c2cc(-c3ccccn3)cn(-c3ccccc3)c2=O)cc1`, for which the IC50 in data set [1] was 28.7 µM.

In the case of `O=c1c(-c2ccccc2F)cc(-c2ccccn2)cn1-c1ccccc1`, the IC50 in data set [1] was found to be 0.2 µM.

As for `O=c1c(-c2ccccc2Cl)cc(-c2ccccn2)cn1-c1ccccc1`, the half-maximal inhibitory concentration (IC50) in data set [1] is 0.1 µM.

Consider `Cc1ccccc1-c1cc(-c2ccccn2)cn(-c2ccccc2)c1=O`, for which the IC50 in [1] amounted to 0.4 µM.

With `COc1ccccc1-c1cc(-c2ccccn2)cn(-c2ccccc2)c1=O`, the IC50 in data set [1] was determined as 1.42 µM.

As for `O=c1c(-c2cccnc2F)cc(-c2ccccn2)cn1-c1ccccc1`, the minimal effective dose in [2] was determined as 5 mg/kg. Further, the half-inhibitory concentration (IC50) in data set [1] stood at 0.37 µM.

With `O=c1c(-c2cccnc2Cl)cc(-c2ccccn2)cn1-c1ccccc1`, the IC50 in data set [1] was found to be 0.68 µM.

For the molecule `N#Cc1ncccc1-c1cc(-c2ccccn2)cn(-c2ccccc2)c1=O`, the minimal effective dose in data set [2] was determined as 5 mg/kg. The half-inhibitory concentration (IC50) in data set [1] worked out at 0.2 µM.

`N#Cc1ccccc1-c1cc(-c2ccccn2)cn(-c2cccnc2)c1=O`: the minimal effective dose in data set [2] was determined as 10 mg/kg. For the same molecule, in data set [1], the IC50 worked out at 0.21 µM.

As to `N#Cc1ccccc1-c1cc(-c2ccccn2)cn(-c2ccccc2)c1=O` [PERAMPANEL], the half-life was 70 h in [3] and 2.37 h in data set [14]. The figures for the median effective dose (ED50) in [4], in data set [5] and in data set [6] were 0.94 mg/kg, 1.6 mg/kg and 0.47 mg/kg, respectively. Further, the Ratio in data set [7] came out at 1.14. Also, the Kp at 0.5 h in [8] was found to be 1.14. Besides, in data set [9], the Kp at 1 h stood at 1.06. For the same molecule, the bioavailability in data set [10] was 64.3%. Also, the values for the AUC in data set [11] and in [15] were 0.36 µg/mL/h and 0.56 µg/mL/h, respectively. In [12], this molecule had a Cmax of 170 ng/mL. For the same molecule, the Tmax in data set [13] stood at 0.5 h. Further, the Vd in data set [16] was determined as 4.56 L/kg. The clearance in data set [17] is 30.3 mL/min/kg. Also, the minimal effective dose in data set [2] was determined as 2 mg/kg. Besides, the half-maximal inhibitory concentration (IC50) in [1] worked out at 0.06 µM.
